Test results from ChEMBL document CHEMBL4431307, “Dehydroleucodine, a Sesquiterpene Lactone from Gynoxys verrucosa, Demonstrates Cytotoxic Activity against Human Leukemia Cells” (J Nat Prod, 2016).
Calls of active or inactive are those of the source. The calls are words filed in the database; no cut-off is given here.

Key:
MV4-11 [1] = test: Cytotoxicity against human MV4-11 cells assessed as decrease in cell viability after 48 hrs […]; assay type: functional; settings: MV4-11, 48 h, read-out: LD50 (the source's name)
In short: (§1)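 AML cell lines seeded at 0.5 million cells/mL (counted by Trypan Blue exclusion) and exposed to varying concentrations in triplicate for 48 h. Read-out by flow cytometry after annexin V (FITC or PE) and 7-AAD staining, at least 50 000 events per condition; annexin V/7AAD double-negative cells scored viable. Value reported as LD50.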

MOLM-13 [2] = test: Cytotoxicity against human MOLM13 cells assessed as decrease in cell viability after 48 hrs […]; assay type: functional; settings: MOLM-13, 48 h, read-out: LD50 (the source's name); in short: as §1
Homo sapiens [3] = species on record: Homo sapiens; test: Inhibition of NF-kappaB p65 phosphorylation in human MOLM13 cells at 5 to 20 uM after 6 hrs by Western blot analysis; assay type: cell-based
In short: (§2)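 MOLM-13 cells at 0.5 million/mL were treated 6 h and lysed on ice for 30 min in Tris pH 7.5/NaCl/Triton/SDS buffer with phosphatase and protease inhibitors. Lysates were run on 10% SDS-PAGE and blotted to PVDF. Membranes were probed separately for phospho-p65 and total p65 at 4 °C overnight, detected with IRDye secondaries by infrared imaging, with total p65 as loading control.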

U-937 [4] = test: Cytotoxicity against human U937 cells assessed as decrease in cell viability after 48 hrs […]; assay type: functional; settings: U-937, 48 h, read-out: LD50 (the source's name); in short: as §1
MOLM-13 [5] = test: Upregulation of heme oxygenase 1 in human MOLM13 cells at 20 uM after 6 hrs by qRT-PCR analysis; assay type: functional, cell-based
In short: (§3)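 MOLM-13 cells at 0.5 million/mL were treated 6 h with 20 μM compound, then total RNA was extracted. One-step TaqMan RT-qPCR was run: RT 48 °C 15 min, then 95 °C 10 min, then 40 cycles of 95 °C 15 s and 60 °C 1 min. Singleplex reactions were in triplicate, with fold change by the 2^-ΔΔCt method.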

Homo sapiens [6] = species on record: Homo sapiens; test: Inhibition of NF-kappaB in human MOLM13 cells assessed as CDK6 gene expression at 10 to 20 uM after 6 hrs by Western blot analysis; assay type: cell-based
KG-1 [7] = test: Cytotoxicity against human KG1 cells assessed as decrease in cell viability after 48 hrs […]; assay type: functional; settings: KG-1, 48 h, read-out: LD50 (the source's name); in short: as §1
Homo sapiens [8] = species on record: Homo sapiens; test: Inhibition of NF-kappaB in human MOLM13 cells assessed as MYB gene expression at 10 to 20 uM after 6 hrs by Western blot analysis; assay type: cell-based
MOLM-13 [9] = test: Downregulation of NF-kappaB1A transcription in human MOLM13 cells at 20 uM after 6 hrs by qRT-PCR analysis; assay type: functional, cell-based; in short: as §3
HL-60 [10] = test: Cytotoxicity against human HL60 cells assessed as decrease in cell viability after 48 hrs […]; assay type: functional; settings: HL-60, 48 h, read-out: LD50 (the source's name); in short: as §1
THP-1 [11] = test: Cytotoxicity against human THP1 cells assessed as decrease in cell viability after 48 hrs […]; assay type: functional; settings: THP-1, 48 h, read-out: LD50 (the source's name); in short: as §1
Kasumi 1 [12] = test: Cytotoxicity against human Kasumi-1 cells assessed as decrease in cell viability after 48 hrs by […]; assay type: functional; settings: Kasumi 1, 48 h, read-out: LD50 (the source's name); in short: as §1
Homo sapiens [13] = species on record: Homo sapiens; test: Inhibition of NF-kappaB DNA binding activity in human MOLM13 cells by ELISA; assay type: cell-based
In short: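 p65 DNA-binding ELISA in MOLM-13 cells, with TNFα as positive control, run in triplicate.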

TUR [14] = test: Cytotoxicity against human TUR cells assessed as decrease in cell viability after 48 hrs […]; assay type: functional; settings: read-out: LD50 (the source's name); in short: as §1
MOLM-13 [15] = test: Effect on total NF-kappaB p65 level in human MOLM13 cells at 5 to 20 uM after 6 hrs by Western blot analysis; assay type: cell-based; settings: molm-13, 6 h; in short: as §2
MOLM-13 [16] = test: Upregulation of HSPA1A in human MOLM13 cells at 20 uM after 6 hrs by qRT-PCR analysis; assay type: functional, cell-based; in short: as §3
Bone marrow cell [17] = test: Cytotoxicity against human bone marrow cells assessed as decrease in cell viability at 50 uM after 48 hrs by annexin V-FITC/7-AAD staining based flow cytometry relative to control
In short: (§4)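 Bone marrow and peripheral blood mononuclear cells from healthy donors were isolated by Ficoll density gradient. They were held 1 h in serum-free medium with rhFLT-3 ligand 50 ng/mL, rhSCF 50 ng/mL, rhIL-3 20 ng/mL and rhIL-6 20 ng/mL before drug. Treatment ran 48 h, and viability was read by annexin V/7-AAD flow cytometry relative to untreated control.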

PBMC [18] = test: Cytotoxicity against human peripheral blood mononuclear cells assessed as decrease in cell viability at 50 uM after 48 hrs by annexin V-FITC/7-AAD staining based flow cytometry relative to control; in short: as §4
Kasumi 1 [19] = test: Cytotoxicity against human Kasumi-1 cells assessed as decrease in cell viability at 20 uM after 48 hrs by annexin V-FITC/7-AAD staining based flow cytometry relative to control; assay type: functional
In short: (§5)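 AML cell lines kept at 0.5 million cells/mL and treated in triplicate for 48 h. Cells were stained with annexin V (FITC or PE) plus 7-AAD, and at least 50 000 events were recorded per condition by flow cytometry. Annexin V-/7-AAD- cells were scored viable, with viability taken relative to untreated control.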

TUR [20] = test: Cytotoxicity against human TUR cells assessed as decrease in cell viability at 20 uM after 48 hrs by annexin V-FITC/7-AAD staining based flow cytometry relative to control; assay type: functional; in short: as §5
KG-1 [21] = test: Cytotoxicity against human KG1 cells assessed as decrease in cell viability at 20 uM after 48 hrs by annexin V-FITC/7-AAD staining based flow cytometry relative to control; assay type: functional; in short: as §5
Bone marrow cell [22] = test: Cytotoxicity against human bone marrow cells assessed as decrease in cell viability at 20 uM after 48 hrs by annexin V-FITC/7-AAD staining based flow cytometry relative to control; in short: as §4
MOLM-13 [23] = test: Cytotoxicity against human MOLM13 cells assessed as decrease in cell viability at 20 uM after 48 hrs by annexin V-FITC/7-AAD staining based flow cytometry relative to control; assay type: functional; in short: as §5
MV4-11 [24] = test: Cytotoxicity against human MV4-11 cells assessed as decrease in cell viability at 20 uM after 48 hrs by annexin V-FITC/7-AAD staining based flow cytometry relative to control; assay type: functional; in short: as §5
THP-1 [25] = test: Cytotoxicity against human THP1 cells assessed as decrease in cell viability at 20 uM after 48 hrs by annexin V-FITC/7-AAD staining based flow cytometry relative to control; assay type: functional; in short: as §5
PBMC [26] = test: Cytotoxicity against human peripheral blood mononuclear cells assessed as decrease in cell viability at 20 uM after 48 hrs by annexin V-FITC/7-AAD staining based flow cytometry relative to control; in short: as §4
HeLa S3 = test: Cytotoxicity against human HeLaS3 cells assessed as decrease in cell viability after 72 to 96 hrs by MTT assay; assay type: functional, cell-based
U-937 [27] = test: Cytotoxicity against human U937 cells assessed as decrease in cell viability at 20 uM after 48 hrs by annexin V-FITC/7-AAD staining based flow cytometry relative to control; assay type: functional; in short: as §5
Leukemia cell = test: Cytotoxicity against primary leukemia cells isolated from human AML patient assessed as cell death after 48 hrs by […]; assay type: functional; settings: read-out: LD50 (the source's name)
MCF7 = test: Cytotoxicity against human MCF7 cells assessed as decrease in cell viability after 72 to 96 hrs by MTT assay; assay type: functional, cell-based
HL-60 [28] = test: Cytotoxicity against human HL60 cells assessed as decrease in cell viability at 20 uM after 48 hrs by annexin V-FITC/7-AAD staining based flow cytometry relative to control; assay type: functional; in short: as §5
KB = test: Cytotoxicity against human KB cells assessed as decrease in cell viability after 72 hrs by MTT assay; assay type: functional, cell-based

C=C1C(=O)O[C@@H]2[C@@H]1CC/C(C)=C/CC[C@]1(C)O[C@H]21
CC50 (MV4-11 [1]): 8.6 µM
CC50 (MOLM-13 [2]): 3.4 µM
inhibition (Homo sapiens [3]): Active
CC50 (U-937 [4]): 8.4 µM
Activity (MOLM-13 [5]): Active
inhibition (Homo sapiens [6]): Active
CC50 (KG-1 [7]): > 20 µM
inhibition (Homo sapiens [8]): Active
Activity (MOLM-13 [9]): Active
CC50 (HL-60 [10]): 13.9 µM
CC50 (THP-1 [11]): > 20 µM
CC50 (Kasumi 1 [12]): 3.6 µM
inhibition (Homo sapiens [13]): Active
CC50 (TUR [14]): 7.4 µM
Activity (MOLM-13 [15]): Non-Toxic
Activity (MOLM-13 [16]): Active

CC1=CC(=O)C2=C(C)CC[C@@H]3[C@H](OC(=O)[C@H]3C)[C@@H]12 [DESACETOXYMATRICARIN]
CC50 (MV4-11 [1]): > 20 µM
Activity (Bone marrow cell [17]): Non-Toxic
CC50 (MOLM-13 [2]): > 20 µM
Activity (PBMC [18]): Non-Toxic
CC50 (U-937 [4]): > 20 µM
Activity (MOLM-13 [5]): Active
CC50 (KG-1 [7]): > 20 µM
Activity (MOLM-13 [9]): Active
CC50 (HL-60 [10]): > 20 µM
CC50 (THP-1 [11]): > 20 µM
CC50 (Kasumi 1 [12]): > 20 µM
inhibition (Homo sapiens [13]): inactive
CC50 (TUR [14]): > 20 µM
Activity (MOLM-13 [16]): Active

C=C1C(=O)O[C@@H]2[C@H]3C(C)=CC(=O)C3=C(C)CC[C@@H]12 [DEHYDROLEUCODIN]
CC50 (MV4-11 [1]): 5 µM
Activity (Kasumi 1 [19]): Active
Activity (TUR [20]): Active
CC50 (MOLM-13 [2]): 12.6 µM
Activity (KG-1 [21]): Active
Activity (Bone marrow cell [22]): Non-Toxic
Activity (MOLM-13 [23]): Active
inhibition (Homo sapiens [3]): Active
Activity (MV4-11 [24]): Active
CC50 (U-937 [4]): 18.9 µM
Activity (MOLM-13 [5]): Active
Activity (THP-1 [25]): Active
inhibition (Homo sapiens [6]): Active
CC50 (KG-1 [7]): 18.7 µM
Activity (PBMC [26]): Non-Toxic
inhibition (Homo sapiens [8]): Active
IC50 (HeLa S3): 10 µM
Activity (U-937 [27]): Active
Activity (MOLM-13 [9]): Active
CC50 (HL-60 [10]): 14.1 µM
CC50 (THP-1 [11]): 16.8 µM
CC50 (Leukemia cell): 9.4 µM
CC50 (Kasumi 1 [12]): 12.9 µM
IC50 (MCF7): 5 µM
Activity (HL-60 [28]): Active
inhibition (Homo sapiens [13]): Active
CC50 (TUR [14]): 12.2 µM
IC50 (KB): 5.3 µM
Activity (MOLM-13 [15]): Non-Toxic
Activity (MOLM-13 [16]): Active
